Measurements published in article PMC11253873 (RSC Medicinal Chemistry, 2024).
≈ marks a conversion by molar mass, not a printed value. Where “and” joins values, the source holds several entries; their conditions need not be identical. Equal values may be shown once.

How the values were obtained:
[1] = tested on: Mtb H37Rv; test: microbe, parasite or virus in culture; type: cell-based, Mycobacterium tuberculosis; settings: Mycobacterium tuberculosis, H37RV, 336 h, read-out: Mtb MIC
[2] = tested on: HepG2 cells; test: HepG2 cell inhibition; type: cell-based; settings: Homo sapiens, HepG2, 24 h, read-out: HepG2 IC50
[3] = tested on: MEP pathway in P. falciparum parasites; test: IPP rescue of inhibitor-treated P. falciparum; type: cell-based, Plasmodium falciparum; settings: 125 μM IPP added to media
Procedure, shortened: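 The rescue format is the standard 3-day growth assay with 125 μM IPP present throughout. Parasites are at 0.5% parasitemia and 2% hematocrit in supplemented RPMI-1640/Albumax, under 5% O2/5% CO2/90% N2 at 37 °C, with 1.2 nM–492.4 μM test compound. Growth is measured as PicoGreen DNA fluorescence and fitted to a 4-parameter dose–response curve. Technical duplicates, biological triplicate.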

[4] = tested on: had1 mutant Pf strain (E1-C12); test: Growth inhibition of fosmidomycin-resistant had1 mutant P. falciparum; type: cell-based, Plasmodium falciparum; settings: had1 mutant versus wild type 3D7
Procedure, shortened: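 Asynchronous cultures of wild-type 3D7 and fosmidomycin-resistant had1 strain E1-C12 are kept at 2% hematocrit in supplemented RPMI-1640 with 0.5% Albumax, under 5% O2/5% CO2/90% N2 at 37 °C. Parasites are diluted to 0.5% parasitemia and exposed to 1.2 nM–492.4 μM test compound from the start. After 3 days, DNA is read with PicoGreen (ex 485/em 528 nm). IC50 comes from a 4-parameter nonlinear fit. Technical duplicates, biological triplicate.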

Question: Which results are given for `COc1ccc(C(C)ON(CCC(c2ccc(Cl)c(Cl)c2)P(=O)(OCOC(=O)C(C)(C)C)OCOC(=O)C(C)(C)C)C(C)=O)cc1` (stereo not shown) [Compound 7l, ({[1-(3,4-Dichlorophenyl)-3-{N-[1-(4-methoxyphenyl)ethoxy]acetamido}propyl]({[(2,2-dimethylpropanoyl)oxy]methoxy})phosphoryl}oxy)methyl 2,2-dimethylpropanoate]?
Answer: MIC [1]: 4.6 µg/mL (≈ 6.53 µM); IC50 [2]: > 100 µg/mL and > 140 µM; IPP rescue of growth of drug-treated P. falciparum parasites [3]: rescues the growth; cross resistance of fosmidomycin-resistant had1 mutant Pf strain [4]: displayed increased resistance
